pIC50: −log10 of the molar value.
Assays:
[1] = target: T1, Betaine--homocysteine S-methyltransferase 1 (Homo sapiens) (UniProt Q93088); test: Inhibition of human BHMT at 20 uM
T1 sequence (whole entry): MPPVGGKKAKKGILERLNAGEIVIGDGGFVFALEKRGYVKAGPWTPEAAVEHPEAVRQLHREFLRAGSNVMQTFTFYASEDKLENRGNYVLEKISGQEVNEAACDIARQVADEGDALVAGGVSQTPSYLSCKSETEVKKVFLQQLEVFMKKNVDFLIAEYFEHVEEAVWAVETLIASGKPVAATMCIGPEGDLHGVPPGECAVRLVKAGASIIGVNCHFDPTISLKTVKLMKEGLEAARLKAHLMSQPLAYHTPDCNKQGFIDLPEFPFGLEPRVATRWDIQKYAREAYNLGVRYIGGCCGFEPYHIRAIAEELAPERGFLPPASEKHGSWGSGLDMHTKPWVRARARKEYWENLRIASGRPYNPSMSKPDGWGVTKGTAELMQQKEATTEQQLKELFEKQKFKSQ
Summary of the method: (§1)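 Recombinant human BHMT (0.2 µM) premixed with inhibitor, then 100 µM D,L-homocysteine and 250 µM N-methyl-¹⁴C-betaine (0.05 µCi) added; 50 mM K-phosphate pH 7.5, 10 mM β-mercaptoethanol, 37°C for 30 min. Radiolabel incorporation read against enzyme-free blanks; triplicates, percent relative to no-inhibitor control.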

[2] = target: T2, Betaine--homocysteine S-methyltransferase 1 (Homo sapiens, UniProt Q93088); test: Inhibition of human BHMT
T2 sequence (Q93088 whole entry): T1 sequence (whole entry)
Summary of the method: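 Recombinant human BHMT (0.2 µM) mixed with inhibitor at ten concentrations, then 1 mM D,L-homocysteine and 2 mM betaine (¹⁴C-methyl labelled, 0.15 µCi) added in 50 mM K-phosphate pH 7.5 with 10 mM β-mercaptoethanol; 30 min at 37°C. Enzyme-free blanks subtracted. IC50 by nonlinear regression; points in duplicate, three independent assays.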

[3] = target: T1, Betaine--homocysteine S-methyltransferase 1 (Homo sapiens); test: Inhibition of human BHMT at 1 uM; summary of the method: as §1

| SMILES | inhibition [1] | pIC50 [2] | inhibition [3] |
| --- | --- | --- | --- |
| NC(CC[S+]([O-])CC(N)C(=O)O)C(=O)O (stereo not given) | 9.5% | – | – |
| COC(=O)C(N)CCSCC(=O)NCP(=O)(O)O (racemic) | 0% | – | – |
| NC(CCSc1ccccc1C(=O)O)C(=O)O (racemic) | 42.5% | – | – |
| N[C@@H](CSCCCCC(=O)O)C(=O)O | 0% | – | – |
| NC(CCSc1cccc(C(=O)O)c1)C(=O)O (racemic) | 12.8% | – | – |
| NC(CC[S+]([O-])CCCCC(=O)O)C(=O)O (racemic) | 97.3% | 5.30 | 67.8% |
| NC(CCSc1ccc(C(=O)O)cc1)C(=O)O (racemic) | 98.6% | 5.15 | 84.8% |
| NC(CCSCc1ccc(CC(=O)O)cc1)C(=O)O (racemic) | 10.1% | – | – |
| NC(CCS(=O)(=O)CCCCC(=O)O)C(=O)O (racemic) | 28.8% | – | – |
| NC(CCSSCCC(N)C(=O)O)C(=O)O (stereo not given) | 0% | – | – |

The next lines start with the values.

| inhibition [1] | pIC50 [2] | inhibition [3] | SMILES |
| --- | --- | --- | --- |
| 97.8% | 5.24 | 74% | NC(CCSCCCCP(=O)(O)O)C(=O)O (racemic) |
| 25.5% | – | – | NC(CCSCCOCP(=O)(O)O)C(=O)O (racemic) |
| 30% | – | 0% | NC(CCSSCCC(=O)O)C(=O)O (racemic) |
| 100% | – | 98.3% | NC(CCSCCCCC(=O)O)C(=O)O (racemic) |
| 20.1% | – | – | NC(CCSCCCC(=O)O)C(=O)O (racemic) |
| 89.8% | – | 55.3% | NC(CCSCC[S+]([O-])CC(=O)O)C(=O)O (racemic) |
| 100% | 6.70 | 99.9% | NC(CCSCCCCCC(=O)O)C(=O)O (racemic) |
| 0% | – | – | C=CCSCCC(N)C(=O)O (racemic) |
| 18.8% | – | – | NC(CCSCC(N)C(=O)O)C(=O)O (stereo not given) |
| 8.8% | – | – | NC(CCSCC(=O)NCP(=O)(O)O)C(=O)O (racemic) |
| 20.5% | – | – | CSCSCCC(N)C(=O)O (racemic) |
| 100% | 7.02 | 96.8% | NC(CCSCCSCC(=O)O)C(=O)O (racemic) |
